Laboratory results as given in ChEMBL document CHEMBL4396879, “Conjugation of Short Peptides to Dibenzodiazepinone-Type Muscarinic Acetylcholine Receptor Ligands Determines M2R Selectivity” (J Med Chem, 2019).

Legend:
[1] = biological target: Muscarinic acetylcholine receptors; M1 & M2 (Homo sapiens) (UniProt P11229+P08172); assay: Selectivity ratio of Ki for human muscarinic M1 receptor expressed in CHO-K9 cells to Ki for human muscarinic M2 receptor expressed in CHO-K9 cells; type: cell-based
Method in brief: (§1)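 Ratio of mean Ki values. Each Ki came from an individual [3H]NMS competition experiment at the given CHO-hMxR subtype, converting IC50 to Ki by Cheng-Prusoff before averaging.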

[2] = biological target: T1, Muscarinic acetylcholine receptor M2 (Homo sapiens, UniProt P08172); assay: Competitive displacement of [3H]-NMS from human muscarinic M2 receptor expressed in CHO-K9 cells using 2 nM [3H]-NMS after 3 hrs by microbeta2 scintillation counting method; type: cell-based
T1 sequence (P08172 whole entry): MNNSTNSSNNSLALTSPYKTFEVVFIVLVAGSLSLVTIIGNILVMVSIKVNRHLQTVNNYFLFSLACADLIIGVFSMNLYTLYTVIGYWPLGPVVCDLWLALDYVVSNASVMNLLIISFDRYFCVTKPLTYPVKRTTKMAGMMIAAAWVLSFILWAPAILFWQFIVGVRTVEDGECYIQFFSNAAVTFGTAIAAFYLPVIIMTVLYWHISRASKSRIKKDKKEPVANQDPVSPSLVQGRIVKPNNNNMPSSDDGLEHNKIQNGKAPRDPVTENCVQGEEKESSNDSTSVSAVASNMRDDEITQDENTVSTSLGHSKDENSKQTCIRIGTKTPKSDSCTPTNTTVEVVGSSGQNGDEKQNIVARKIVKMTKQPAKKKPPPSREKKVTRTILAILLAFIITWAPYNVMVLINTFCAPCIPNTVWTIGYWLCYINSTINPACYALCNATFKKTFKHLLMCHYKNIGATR
Method in brief: (§2)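 Intact CHO-hM2R cells incubated at 22 °C with a high [3H]NMS concentration (2 nM). […] Curves were fitted by four-parameter logistic fits. Mean ± SEM from ≥4 experiments in triplicate.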

[3] = biological target: Muscarinic acetylcholine receptors; M2 & M3 (Homo sapiens) (UniProt P20309+P08172); assay: Selectivity ratio of Ki for human muscarinic M3 receptor expressed in CHO-K9 cells to Ki for human muscarinic M2 receptor expressed in CHO-K9 cells; type: cell-based; method in brief: as §1
[4] = biological target: T2, Muscarinic acetylcholine receptor M5 (Homo sapiens, UniProt P08912); assay: Displacement of [3H]-NMS from human muscarinic M5 receptor expressed in CHO-K9 cells after 3 hrs by microbeta2 scintillation counting method; type: cell-based
T2 sequence (P08912 whole entry): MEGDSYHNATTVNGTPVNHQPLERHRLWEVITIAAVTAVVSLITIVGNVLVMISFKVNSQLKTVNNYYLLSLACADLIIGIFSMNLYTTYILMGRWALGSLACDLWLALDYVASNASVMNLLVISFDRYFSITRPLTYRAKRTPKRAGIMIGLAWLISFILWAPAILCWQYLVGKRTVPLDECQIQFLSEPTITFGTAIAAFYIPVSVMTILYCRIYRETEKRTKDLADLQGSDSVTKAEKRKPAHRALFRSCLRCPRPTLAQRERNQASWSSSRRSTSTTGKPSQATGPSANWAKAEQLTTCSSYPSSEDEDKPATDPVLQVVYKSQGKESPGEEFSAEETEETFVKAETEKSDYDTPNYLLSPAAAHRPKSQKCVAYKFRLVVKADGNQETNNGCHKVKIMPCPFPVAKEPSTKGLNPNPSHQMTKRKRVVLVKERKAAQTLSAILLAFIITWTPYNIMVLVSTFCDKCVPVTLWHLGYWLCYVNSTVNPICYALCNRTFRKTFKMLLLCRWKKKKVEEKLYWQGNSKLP
Method in brief: (§3)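 [3H]NMS competition binding on intact CHO-hMxR cells in L15 medium with 1% BSA, 3 h at 22 ± 1 °C with gentle shaking. [3H]NMS was 0.2 nM (M1, M2, M3), 0.1 nM (M4) or 0.3 nM (M5). […] Cells were lysed in urea/acetic acid/Triton and counted by liquid scintillation. Ki from Cheng-Prusoff. Triplicates, ≥3 experiments.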

[5] = Stability of the compound in human plasma used as 1:2 ratio of plasma to pH 7.4 PBS assessed as intact compound at 100 uM incubated for 48 hr by LC-MS analysis; type: ADME, cell-free; conditions: plasma diluted with PBS (1:2), read-out: Stability
Method in brief: (§4)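 Compound added at 100 μM (from 5 mM stock in acetonitrile/0.04% TFA 3:7) to heparinized human plasma/PBS pH 7.4 (1:2 v/v) with 10 μM 1-methyl-D-tryptophan as internal standard. Incubated shaking at 37 °C in triplicate. Aliquots were EtOH/acetonitrile-precipitated and analysed by RP-HPLC at 220 nm, with recovery correction against four-point calibrations.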

[6] = Stability of the compound in human plasma used as 1:2 ratio of plasma to pH 7.4 PBS assessed as intact compound at 100 uM incubated for 6 hr […]; type: ADME, cell-free; conditions: plasma diluted with PBS (1:2), read-out: Stability
[7] = Stability of the compound in human plasma:PBS of pH 7.4 (1:2) assessed as intact compound at 100 uM incubated for 1 hr by LC-MS analysis; type: ADME, cell-free; conditions: plasma diluted with PBS (1:2), read-out: Stability; method in brief: as §4
[8] = biological target: T1, Muscarinic acetylcholine receptor M2; assay: Competitive displacement of [3H]-NMS from human muscarinic M2 receptor expressed in CHO-K9 cells using 0.2 nM [3H]-NMS after 3 hrs by microbeta2 scintillation counting method; type: cell-based
Method in brief: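 Intact CHO-hM2R cells (90-100% confluent) incubated 3 h at 22 ± 1 °C in L15 medium with 1% BSA and 0.2 nM [3H]NMS. […] Cells were lysed in urea/acetic acid/Triton-X-100 and radioactivity was counted. Ki via Cheng-Prusoff.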

[9] = Stability of the compound in human plasma used as 1:2 ratio of plasma to pH 7.4 PBS assessed as intact compound at 100 uM incubated for 24 hr […]; type: ADME, cell-free; conditions: plasma diluted with PBS (1:2), read-out: Stability
[10] = biological target: T3, Muscarinic acetylcholine receptor M2 (Homo sapiens) (UniProt P08172); assay: (§5) Antagonist activity at human muscarinic M2 receptor expressed in HEK293 cells co-expressing HA-Galphaq/i5 assessed as inhibition of carbachol-induced IP1 accumulation pre-incubated for 30 mins followed by carbachol addition and measured after 1 hr by HTRF assay; type: functional, cell-based
T3 sequence (whole entry): T1 sequence (P08172 whole entry)
Method in brief: (§6)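 HEK-293 cells transiently cotransfected (receptor plus HA-tagged Gαqi5), detached after 1 day and seeded at 10,000 cells/well for 24 h at 37 °C. Duplicates.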

[11] = biological target: T1, Muscarinic acetylcholine receptor M2; assay: as §5; type: functional, cell-based; method in brief: as §6
[12] = biological target: Muscarinic acetylcholine receptor M3 (Homo sapiens, UniProt P20309); assay: Displacement of [3H]-NMS from human muscarinic M3 receptor expressed in CHO-K9 cells after 3 hrs by microbeta2 scintillation counting method; type: cell-based; method in brief: as §3
[13] = biological target: Muscarinic acetylcholine receptor M2 and M4 (Homo sapiens) (UniProt P08173+P08172); assay: Selectivity ratio of Ki for human muscarinic M4 receptor expressed in CHO-K9 cells to Ki for human muscarinic M2 receptor expressed in CHO-K9 cells; type: cell-based; method in brief: as §1
[14] = biological target: T1, Muscarinic acetylcholine receptor M2; assay: Displacement of [3H]-NMS from human muscarinic M2 receptor expressed in CHO-K9 cells after 3 hrs by microbeta2 scintillation counting method; type: cell-based; method in brief: as §3
[15] = biological target: T3, Muscarinic acetylcholine receptor M2 (Homo sapiens); assay: Competitive displacement of [3H]-NMS from human muscarinic M2 receptor expressed in CHO-K9 cells using 2 nM [3H]-NMS after 3 hrs by microbeta2 scintillation counting method relative to control; type: cell-based; method in brief: as §2

Chain of Muscarinic acetylcholine receptor M3 (P20309 whole entry): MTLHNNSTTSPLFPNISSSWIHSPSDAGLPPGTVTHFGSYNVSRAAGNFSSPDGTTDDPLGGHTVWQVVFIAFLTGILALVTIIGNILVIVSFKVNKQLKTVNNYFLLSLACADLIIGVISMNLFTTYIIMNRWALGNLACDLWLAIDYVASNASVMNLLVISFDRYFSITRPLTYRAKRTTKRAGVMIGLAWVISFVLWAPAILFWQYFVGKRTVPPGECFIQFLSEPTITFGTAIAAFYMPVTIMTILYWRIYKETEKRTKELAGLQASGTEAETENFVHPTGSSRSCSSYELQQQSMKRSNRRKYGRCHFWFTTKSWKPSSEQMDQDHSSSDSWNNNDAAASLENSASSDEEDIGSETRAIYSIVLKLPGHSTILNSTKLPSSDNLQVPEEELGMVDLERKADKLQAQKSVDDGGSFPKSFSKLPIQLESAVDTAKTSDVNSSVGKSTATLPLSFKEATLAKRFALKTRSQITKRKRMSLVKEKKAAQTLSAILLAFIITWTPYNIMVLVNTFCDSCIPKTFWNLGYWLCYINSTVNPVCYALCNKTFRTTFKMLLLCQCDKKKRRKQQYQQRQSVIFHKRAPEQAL

SMILES	Ratio Ki [1]	IC50 [2]	Ki [2]	Ratio Ki [3]	Ki [4]	remaining at 48 h, 100 µM [5]	remaining at 6 h, 100 µM [6]	remaining at 1 h, 100 µM [7]	IC50 [8]	Ki [8]	remaining at 24 h, 100 µM [9]	inhibition [10]	IC50 [11]	Ki [12]	Ratio Ki [13]	Ki [14]	Activity [15]
CC(=O)N[C@@H](CCCCN)C(=O)N[C@@H](C)C(=O)N[C@@H](CCCNC(=N)N)C(=O)NCCN1CCN(CCCCC2CCN(CC(=O)N3c4ccccc4NC(=O)c4ccccc43)CC2)CC1	45	1.78 nM	0.0794 nM	1800	295 nM	> 99%	> 99%	> 99%	0.191 nM	0.0631 nM	> 99%	Dose-dependent effect	10.5 nM	110 nM	40	0.0631 nM	> 95%
CC(=O)N[C@@H](CCCCN)C(=O)N[C@@H](CCCNC(=N)N)C(=O)NCCCCC1CCN(CC(=O)N2c3ccccc3NC(=O)c3ccccc32)CC1	49	41.7 nM	2.04 nM	6500	427 nM	> 99%	> 99%	99%	3.31 nM	1.07 nM	> 99%	Dose-dependent effect	93.3 nM	6760 nM	60	1.07 nM	> 95%
